DAGLB inh: diacylglycerol lipase beta (human) inhibition; 340,000 tested, 0.059% active; AID 504411; HEK293T DAGLB membrane lysate, EnzChek fluorogenic substrate; inhibition, % at 5.17 µM; in the data active means inhibition above about 34%;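 further: 0% = enzyme with vehicle and 100% = wells lacking enzyme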
Target sequence (Q8NCG7 whole entry, looked up): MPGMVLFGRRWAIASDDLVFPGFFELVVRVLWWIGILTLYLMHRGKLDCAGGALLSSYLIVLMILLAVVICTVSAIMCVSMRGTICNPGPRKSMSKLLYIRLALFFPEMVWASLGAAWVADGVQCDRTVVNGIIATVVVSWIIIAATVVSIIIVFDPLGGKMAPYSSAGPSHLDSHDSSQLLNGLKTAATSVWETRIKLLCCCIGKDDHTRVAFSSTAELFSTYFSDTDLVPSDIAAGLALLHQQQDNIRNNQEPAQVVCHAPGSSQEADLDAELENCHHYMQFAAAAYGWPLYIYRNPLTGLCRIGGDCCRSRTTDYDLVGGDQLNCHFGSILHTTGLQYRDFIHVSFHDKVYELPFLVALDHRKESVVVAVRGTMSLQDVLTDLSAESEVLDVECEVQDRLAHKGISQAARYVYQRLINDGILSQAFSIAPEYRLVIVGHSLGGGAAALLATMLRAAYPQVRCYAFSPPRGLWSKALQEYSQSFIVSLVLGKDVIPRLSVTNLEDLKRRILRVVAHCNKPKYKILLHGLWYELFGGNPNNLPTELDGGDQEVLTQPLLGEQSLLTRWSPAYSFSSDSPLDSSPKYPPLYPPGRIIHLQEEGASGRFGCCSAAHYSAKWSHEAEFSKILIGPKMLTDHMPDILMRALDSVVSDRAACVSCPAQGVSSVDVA
MT1-MMP act inh: blocks activation of human MT1-MMP | 360,000 tested, 0.061% active | AID 651647 | GFP/RFP ratio change, % at 20 µM | P50281 | HT1080 RFP-PRO-GFP cells, GFP/RFP ratio fluorescence, overnight; percent of plate control window, DMSO zero;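 active means GFP/RFP ratio change of at least 30% with cell ATP level not reduced by more than half and red fluorescence within 50% of control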
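Compound: 20 µM single dose, 1% DMSO / System: HT1080 RFP-PRO-GFP cells / Controls: DMSO and RFP-L50D-GFP cell wells / Read-out basis: GFP/RFP fluorescence ratio / Schedule: overnight compound exposure at 37 °C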
TMEM16A inh: mouse TMEM16A channel inhibition, primary screen. HEK293 TMEM16A/YFP iodide influx fluorescence, ionomycin. 310,000 tested, 1.2% active. AID 588511. normalized B-score (activity score, 25-100; higher = stronger inhibition) at 10 µM. Q8BHY3;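 active means ratio plate-corrected score three or more library SD toward inhibition, starting fluorescence score within five deviations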;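 further: score derived from kinetic fluorescence span divided by baseline fluorescence per well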
TMEM16A act: activates or potentiates the mouse TMEM16A chloride channel; Q8BHY3; HEK293 TMEM16A/YFP-H148Q/I152L, iodide quench fluorescence; hits give low values; B-score at 10 µM; 340,000 tested, 0.3% active;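 active means fluorescence-ratio B-score plate-corrected deviation score at least 3 library SD below zero, with starting fluorescence score within 5 deviations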;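 further: channel opened by trigger with iodide after compound preincubation; score built on the fluorescence ratio of max minus min over baseline; more negative score means more quench and so TMEM16A activation or potentiation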
TMEM16A reconf: reconfirmed blocker of mouse TMEM16A calcium-activated chloride channel | shares compounds with TMEM16A inh | HEK293 TMEM16A/YFP-H148Q, iodide quench fluorescence; ionomycin added to raise cell calcium | inhibition, % at 10 µM | 2,300 tested, 39% active | AID 652189;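 active means mean duplicate percent inhibition, scaled so buffer wells are 0 and the reference blocker 100, over three buffer SD above buffer mean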
TMEM16A Ca cntr: counter-screen for TMEM16A inhibitors: effect on calcium mobilization; shares compounds with TMEM16A inh; TMEM16A/YFP HEK293, Fluo4 calcium mobilization; calcium response (% of ionomycin), % at 10 µM; 2,300 tested, 2% active; AID 652231;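 active means duplicate-averaged calcium signal over 20% of the ionomycin maximum, relative to buffer baseline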;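 further: each well's signal is peak minus trough fluorescence divided by its pre-addition baseline; 0% = buffer wells and 100% = ionomycin wells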
Parental YFP cnt: acts in parental YFP-HEK293 cells lacking TMEM16A, counter-screen. shares compounds with TMEM16A inh. 2,300 tested, under 10 active. AID 652233. iodide YFP quench, ionomycin. YFP ratio F(max-min)/F0 at 10 µM;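 active means yellow fluorescent protein signal ratio exceeding the buffer control mean by over 5 SD of those controls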;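 further: ratio is mean of duplicate wells from kinetic YFP trace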
ClC-1 rat inh: selectivity of TMEM16A inhibitors: inhibition of rat ClC-1 chloride channel; ratio percent, % at 10 µM; shares compounds with TMEM16A inh; CHO ClC-1-YFP, iodide influx fluorescence quench; iodide control reads 0, buffer control 100; 2,300 tested, under 10 active;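 active means duplicate-mean ratio percent above the mean of iodide-only control wells, which defines zero, plus 5 of their SD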;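 further: higher percent means stronger block of ClC-1 iodide influx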
MT1-MMP conf: blocks activation of human MT1-MMP in validation testing; shares compounds with MT1-MMP act inh; HT1080 RFP-PRO-GFP cells, GFP and RFP fluorescence ratio, overnight; inhibition, % at 20 µM; 200 tested, 10% active;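 active means inhibition of at least 50% in the primary cell screen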
Numbers without * were called inactive; i = inactive; . = not tested or not shown. Only some compounds are listed: those with a hit (about 1.3% of all), similar ones and a draw of the others.

SMILES	DAGLB inh	MT1-MMP act inh	TMEM16A inh	TMEM16A act	MT1-MMP conf	others
O=[N+]([O-])c1ccc(N2CCN(C(=S)Nc3ccccc3)CC2)cc1	1.0	7.8	i	i	.
ClCC1NCC(c2ccccc2Cl)c2c1[nH]c1ccccc21 (stereo not given)	-0.1	36.8*	i	i	2.5
COc1ccccc1NC(=O)CCN1C(=O)/C(=C\c2cc(OC)c(OC)c(OC)c2)SC1=S	1.9	35.5*	i	i	20.4
Cc1cc2cc(CN3C(=O)c4ccccc4C3=O)ccc2n1C	5.6	31.9*	i	i	13.2
O=C(NCc1ccccc1)C(c1ccc(-c2ccccc2)cc1)N1CCN(CCN2CCOCC2)CC1 (stereo not given)	.	0.6	.	.	.
CN1/C(=C\C(=O)c2cncc(Br)c2)C(C)(C)c2ccccc21	-9.8	31.5*	i	i	38.6	TMEM16A reconf=22.0%*;TMEM16A Ca cntr=i;Parental YFP cnt=-0.722;ClC-1 rat inh=-8.5
CCn1c(C)c(C2=CCN(S(=O)(=O)c3ccc(C)cc3)CC2)c2ccccc21	-4.2	31.4*	i	i	5.2
Cc1ccc(C)c(C(O)c2ncc(-c3cccc(C(F)(F)F)c3)[nH]2)c1 (stereo not given)	.	4.5	.	.	.
Cc1c(NC(=S)/C=C2\N(C)c3ccccc3C2(C)C)c(=O)n(-c2ccccc2)n1C	2.0	32.8*	i	i	12.5
COc1cc(/C=N/NC(=O)c2nnn(-c3nonc3N)c2C)ccc1OCc1ccc(Cl)cc1	-0.6	1.9	.	.	.
COc1cccc2c1OC[C@@H](CO)[C@H]2N(C)C(=O)Nc1ccc(Cl)cc1Cl	-1.3	31.5*	i	i	13.0	TMEM16A reconf=i;TMEM16A Ca cntr=i;Parental YFP cnt=-1.12;ClC-1 rat inh=-11.0
CC(C)=C(C#N)c1nc2ccccc2s1	-7.3	41.3	i	i	.
Cc1ccc(C(=O)NC(=S)/C=C2\N(C)c3ccccc3C2(C)C)cc1	13.6	40.3*	i	i	23.2
C#CCOCCOCCOCCNc1nc(N2CCN(C(=O)CCCCCCCCCCNC(=O)[C@H](CCCCN)n3cc(CCO)nn3)CC2)nc(N2CCN(C(=O)CCCCCCCCCCNC(=O)[C@@H]([C@H](C)O)n3cc(C)nn3)CC2)n1	4.2	4.5	i	i	.
Nc1cccc2[nH]c(C(F)(F)F)nc12	7.6	51.2*	i	i	27.0
CCOC(=O)C1(Cc2cccc(OC)c2)CCN(C/C=C/c2ccccc2)CC1	-4.2	-4.8	i	i	.
O=C(COC(=O)c1ccc([N+](=O)[O-])o1)Nc1ccc2c(c1)OCO2	0.6	-2.3	.	i	.
CCOc1ccc(N2CC(=O)SC2=S)cc1	-4.0	37.0*	i	i	2.2
NNC(=O)c1ccc(COc2ccc3ccccc3c2)o1	-7.8	-5.8	i	i	.
CCOC(=O)c1c2c3c(c(Cl)ccc3[nH]c1=O)C(=O)c1ccccc1-2	.	44.2*	.	i	22.1
CN1/C(=C\C=N\NC(=O)c2ccc(O)cc2)C(C)(C)c2ccccc21	6.4	59.2*	i	i	36.6
CCN(c1ccccc1)S(=O)(=O)c1ccc(Cl)c(NC(=O)Nc2ccc(Cl)cc2C#N)c1	2.1	-0.6	i	i	.
CC1(C(=O)NS(=O)(=O)c2ccccc2Cl)CCN1C(=O)c1ccccc1CCc1ccccc1 (stereo not given)	.	-1.2	.	.	.
CC(C)CCNC(=S)Nc1ccc(Br)cc1	-5.3	3.1	i	i	.
Cc1cc(C)n2c(NCc3ccccc3)c(-c3cc4ccccc4o3)nc2n1	.	-8.2	.	.	.
CC1(c2ccccc2)NC(=O)N(CC(=O)Nc2ccc(N3CCOCC3)cc2)C1=O (stereo not given)	-0.2	9.6	.	i	.
CC(=O)/C=C1\N(C)c2ccc(C)cc2C1(C)C	-4.4	47.0*	i	i	27.0

Bioassay records from PubChem BioAssay.
